Test results as given in ChEMBL document CHEMBL1121885, “Inhibition of inosinic acid dehydrogenase by 8-substituted purine nucleotides” (J Med Chem, 1981).

molecular target: T1, Inosine-5'-monophosphate dehydrogenase (Escherichia coli K-12, UniProt P0ADG7); assay: Inhibition of inosine monophosphate dehydrogenase in Escherichia coli
T1 sequence (P0ADG7 whole entry): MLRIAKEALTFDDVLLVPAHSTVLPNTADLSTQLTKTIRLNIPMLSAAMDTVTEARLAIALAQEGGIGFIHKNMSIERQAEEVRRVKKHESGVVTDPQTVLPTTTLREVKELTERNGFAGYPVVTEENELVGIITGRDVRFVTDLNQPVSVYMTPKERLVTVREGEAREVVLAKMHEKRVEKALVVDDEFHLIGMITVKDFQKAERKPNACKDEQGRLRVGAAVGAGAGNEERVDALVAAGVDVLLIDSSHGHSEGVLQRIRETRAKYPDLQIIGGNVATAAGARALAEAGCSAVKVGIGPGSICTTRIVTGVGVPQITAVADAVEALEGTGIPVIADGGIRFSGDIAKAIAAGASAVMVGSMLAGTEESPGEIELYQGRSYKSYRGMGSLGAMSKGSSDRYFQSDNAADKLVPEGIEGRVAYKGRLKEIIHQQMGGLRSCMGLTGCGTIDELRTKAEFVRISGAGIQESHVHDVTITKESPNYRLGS
Outline: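 E. coli B IMP-DH (0-40% ammonium sulfate fraction of frozen paste, redissolved in 0.05 M Tris pH 8.5). Enzyme-started, 25 °C, NADH rise at 360 nm; Ki from weighted fit to linear competitive equation.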

Row | Structure (SMILES) | Ki [µM]
1 | Nc1ncnc2c1nc(SCc1ccc(C(=O)O)cc1)n2C1O[C@H](COP(=O)(O)O)[C@@H](O)[C@H]1O (some centres not stated) | 196
2 | Nc1ncnc2c1nc(Br)n2[C@@H]1O[C@H](COP(=O)(O)O)[C@@H](O)[C@H]1O | 161
3 | Nc1ncnc2c1nc(SCc1ccc(Cl)cc1)n2C1O[C@H](COP(=O)(O)O)[C@@H](O)[C@H]1O (some centres not stated) | 53
4 | CC(C)(C)c1ccc(CSc2nc3c(=O)[nH]cnc3n2C2O[C@H](COP(=O)(O)O)[C@@H](O)[C@H]2O)cc1 (some centres not stated) | 129
5 | Nc1ncnc2c1nc(NCc1ccccc1)n2C1O[C@H](COP(=O)(O)O)[C@@H](O)[C@H]1O (some centres not stated) | 275
6 | O=c1[nH]cnc2c1nc(SCc1ccc(Cl)cc1)n2C1O[C@H](COP(=O)(O)O)[C@@H](O)[C@H]1O (some centres not stated) | 29
7 | O=P(O)(O)OC[C@H]1OC(n2c(Sc3ccccc3)nc3c(O)ncnc32)[C@H](O)[C@@H]1O (some centres not stated) | 68
8 | Nc1ncnc2c1nc(Sc1ccc(Cl)cc1)n2C1O[C@H](COP(=O)(O)O)[C@@H](O)[C@H]1O (some centres not stated) | 70
9 | Nc1ncnc2c1nc(SCc1cc([N+](=O)[O-])cc([N+](=O)[O-])c1)n2C1O[C@H](COP(=O)(O)O)[C@@H](O)[C@H]1O (some centres not stated) | 21
10 | N#Cc1ccc(CSc2nc3c(O)ncnc3n2C2O[C@H](COP(=O)(O)O)[C@@H](O)[C@H]2O)cc1 (some centres not stated) | 19
11 | COc1ccc(CSc2nc3c(=O)[nH]cnc3n2C2O[C@H](COP(=O)(O)O)[C@@H](O)[C@H]2O)cc1 (some centres not stated) | 41
12 | Nc1ncnc2c1nc(Sc1ccccc1)n2C1O[C@H](COP(=O)(O)O)[C@@H](O)[C@H]1O (some centres not stated) | 137
13 | O=[N+]([O-])c1ccc(CSc2nc3c(O)ncnc3n2C2O[C@H](COP(=O)(O)O)[C@@H](O)[C@H]2O)cc1 (some centres not stated) | 26
14 | COc1ccc(CSc2nc3c(N)ncnc3n2C2O[C@H](COP(=O)(O)O)[C@@H](O)[C@H]2O)cc1 (some centres not stated) | 84
15 | Nc1ncnc2c1nc(SCc1ccc(F)cc1)n2C1O[C@H](COP(=O)(O)O)[C@@H](O)[C@H]1O (some centres not stated) | 74
16 | O=c1[nH]cnc2c1nc(Sc1cccc(C(F)(F)F)c1)n2C1O[C@H](COP(=O)(O)O)[C@@H](O)[C@H]1O (some centres not stated) | 105

Row | Structure (SMILES) | Ki [µM]
17 | O=P(O)(O)OC[C@H]1OC(n2c(NCc3ccccc3)nc3c(O)ncnc32)[C@H](O)[C@@H]1O (some centres not stated) | 236
18 | CCCCCSc1nc2c(N)ncnc2n1C1O[C@H](COP(=O)(O)O)[C@@H](O)[C@H]1O (some centres not stated) | 84
19 | Nc1ncnc2c1nc(SCc1ccc([N+](=O)[O-])cc1)n2C1O[C@H](COP(=O)(O)O)[C@@H](O)[C@H]1O (some centres not stated) | 52
20 | O=[N+]([O-])c1ccc(CCSc2nc3c(O)ncnc3n2C2O[C@H](COP(=O)(O)O)[C@@H](O)[C@H]2O)cc1 (some centres not stated) | 54
21 | Nc1ncnc2c1nc(SCCc1ccc([N+](=O)[O-])cc1)n2C1O[C@H](COP(=O)(O)O)[C@@H](O)[C@H]1O (some centres not stated) | 68
22 | Nc1ncnc2c1nc(SCCCc1ccccc1)n2C1O[C@H](COP(=O)(O)O)[C@@H](O)[C@H]1O (some centres not stated) | 64
23 | Nc1ncnc2c1nc(SCc1ccc([N+](=O)[O-])cc1Cl)n2C1O[C@H](COP(=O)(O)O)[C@@H](O)[C@H]1O (some centres not stated) | 17
24 | O=c1[nH]cnc2c1nc(SCc1ccccc1)n2C1O[C@H](COP(=O)(O)O)[C@@H](O)[C@H]1O (some centres not stated) | 46
25 | Nc1ncnc2c1nc(SCc1cccc([N+](=O)[O-])c1)n2C1O[C@H](COP(=O)(O)O)[C@@H](O)[C@H]1O (some centres not stated) | 47
26 | CC(C)(C)c1ccc(CSc2nc3c(N)ncnc3n2C2O[C@H](COP(=O)(O)O)[C@@H](O)[C@H]2O)cc1 (some centres not stated) | 130
27 | O=c1[nH]cnc2c1nc(Br)n2C1O[C@H](COP(=O)(O)O)[C@@H](O)[C@H]1O (some centres not stated) | 271
28 | Nc1ncnc2c1nc(S)n2C1O[C@H](COP(=O)(O)O)[C@@H](O)[C@H]1O (some centres not stated) | 98
29 | Nc1ncnc2c1nc(SCCc1ccccc1)n2C1O[C@H](COP(=O)(O)O)[C@@H](O)[C@H]1O (some centres not stated) | 91
30 | Nc1ncnc2c1nc(SCc1ccccc1)n2C1O[C@H](COP(=O)(O)O)[C@@H](O)[C@H]1O (some centres not stated) | 124
31 | N#Cc1ccc(CSc2nc3c(N)ncnc3n2C2O[C@H](COP(=O)(O)O)[C@@H](O)[C@H]2O)cc1 (some centres not stated) | 58
32 | Nc1ncnc2c1ncn2[C@@H]1O[C@H](COP(=O)(O)O)[C@@H](O)[C@H]1O [ADENOSINE PHOSPHATE] | 450
